Compound activity: PubChem, Johns Hopkins Ion Channel Center
KCNK9 block – inhibitors of human KCNK9 two-pore domain potassium channel | Q9NPC2 | HEK293 KCNK9, FluxOR thallium flux fluorescence; active compounds read low | B-score at 10 µM | 1.2% of 310,000 active | AID 488922;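 active = ratio B-score over 3 SD below the library mean, with starting fluorescence within 5 SD of its mean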;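 also: negative B-score means less thallium flux so channel inhibition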
Target sequence (Q9NPC2 whole entry, looked up, the tested form may be a part): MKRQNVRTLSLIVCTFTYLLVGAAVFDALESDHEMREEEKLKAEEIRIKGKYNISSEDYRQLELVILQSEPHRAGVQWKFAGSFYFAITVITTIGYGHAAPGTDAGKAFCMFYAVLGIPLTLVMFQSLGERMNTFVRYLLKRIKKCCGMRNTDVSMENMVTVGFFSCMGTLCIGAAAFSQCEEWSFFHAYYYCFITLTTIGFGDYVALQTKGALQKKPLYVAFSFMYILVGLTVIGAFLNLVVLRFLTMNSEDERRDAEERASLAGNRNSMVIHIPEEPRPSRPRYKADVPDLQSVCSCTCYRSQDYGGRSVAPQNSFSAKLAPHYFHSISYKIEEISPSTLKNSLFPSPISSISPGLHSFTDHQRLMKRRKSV
hERG rescue – hERG (human) protection from proarrhythmic block | CHO-hERG, FluxOR thallium flux, dofetilide IC70 present | AID 1511 | 0.51% of 310,000 active | Q12809 | activation (rescue from dofetilide block), less the hit threshold, % at 10 µM;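 active = activation above the mean of controls blocked by dofetilide plus 5 SD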;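 also: thallium influx through hERG after potassium depolarization seen as dye fluorescence rise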
KCNQ1 inh – human KCNQ1 channel inhibition; CHO-K1 KCNQ1, FluxOR thallium flux fluorescence; active compounds read high; 1.3% of 310,000 active; P51787; B-score at 10 µM;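 active = compounds whose thallium flux B-score, printed positive for inhibition, exceeds three library SD while starting fluorescence stays within three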;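 also: channel opened by potassium depolarization with thallium stimulus after 20 min compound exposure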
KCNK3 block – human KCNK3 channel inhibition, primary screen. 0.84% of 340,000 active. CHO-KCNK3 thallium flux, FluxOR fluorescence; active compounds read low. B-score at 10 µM. AID 602410. O14649;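 active = B-score under library mean minus 4 SD, starting fluorescence ratio at most library mean plus 5 SD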;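 also: more negative B-score means stronger inhibition of thallium flux through KCNK3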
Kir21 inh – blocks the mouse Kir2.1 inward-rectifier potassium channel; P35561; HEK293-Kir2.1, FluxOR thallium flux fluorescence; active compounds read low; B-score at 10 µM; 0.85% of 310,000 active; AID 1672;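 active = fluorescence ratio B-score at or below minus 3 SD of library scores, with starting-brightness B-score within 2 SD, cut at about -4.2 in these data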;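 also: channel flux triggered by added potassium and thallium sulfate stimulus; B-score of peak minus minimum fluorescence over baseline after thallium stimulus; more negative B-score means stronger Kir2.1 block with less thallium influx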
KCNQ1 act – potentiates or activates the human KCNQ1 potassium channel. CHO-K1 KCNQ1, thallium flux FluxOR fluorescence; active compounds read high. B-score at 10 µM. 0.35% of 310,000 active;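 active = fluorescence ratio B-score, a plate-corrected score, at least three library SD, with initial intensity B-score within 5 SD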
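Material: CHO-K1 cells stably expressing KCNQ1. Medium: assay buffer for compound exposure, DMSO matched across wells. Reagent: K+/Tl+ depolarizing stimulus. Compound dosing: single-concentration screen. Times: 37 °C overnight plating, 90-min dark dye load, 20-min compound pretreatment. Technique: FluxOR Tl+ flux fluorescence.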
KCNK9 inh conf – confirmation of human KCNK9 potassium channel inhibitors; shares compounds with KCNK9 block; HEK293 KCNK9 cells, FluxOR thallium flux fluorescence; inhibition, % at 10 µM; 43% of 4,900 active; AID 492992;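 active = thallium signal inhibited by more than 5 SD of the compound-free buffer control wells, on both duplicate plates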;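 also: 0% = assay buffer control wells without compound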
Kir21 sel – tests whether KCNK9 modulators also affect mouse Kir2.1. shares compounds with KCNK9 block. Kir2.1 cells, FluxOR thallium flux fluorescence. inhibition, % at 10 µM. 4% of 4,900 active. AID 492993;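 active = thallium signal drop more than 5 SD beyond the mean of the no-compound control wells, seen in both duplicate plates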;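 also: signal is fluorescence rise after thallium addition divided by baseline fluorescence; plate controls were assay buffer only for no effect and full block by chlorpromazine control for full effect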
KCNK9 uninduced – second check of KCNK9 modulator effects in non-induced HEK293 cells. FluxOR thallium flux. inhibition, % at 10 µM. shares compounds with KCNK9 block. AID 492997. 40% of 4,900 active;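 active = thallium signal drop beyond 5 SD of the untreated control mean, on both duplicate plates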;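 also: plate controls were buffer only IC0 wells for no effect and SID17386958 at its maximal inhibitory level for full effect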
* marks the source's active call; other numbers are inactive results; i = inactive; . = no result given. Shown are actives, neighbours in structure and some others; about 3.8% of the full set was active somewhere.

SMILES | KCNK9 block | hERG rescue | KCNQ1 inh | KCNK3 block | Kir21 inh | KCNQ1 act | KCNK9 inh conf | Kir21 sel | KCNK9 uninduced
COc1ccc(C)cc1-n1nnnc1SC(C)C(=O)NC1CCCC1 (centres undefined) | . | . | . | i | . | . | . | . | .
O=C(Cn1cc([N+](=O)[O-])cn1)NC1CCCCCC1 | i | -7 | i | i | -0.21 | i | . | . | .
COc1ccc(CN2CCN(Cc3cccc(Oc4ccccc4)c3)CC2)c(OC)c1OC | i | -14 | i | i | -2.6 | i | i | i | i
O=C(NCc1cccs1)c1cc(-c2ccccc2)nn1CC1CC(c2cccc([N+](=O)[O-])c2)=NO1 (centres undefined) | i | -4 | i | i | -0.11 | i | . | . | .
O=[N+]([O-])c1cccc(-c2ccc(C(=S)N3CCOCC3)o2)c1 | i | -8 | i | i | 2.2 | i | . | . | .
CCOc1cc(C2C(C#N)=C(N)OC3=C2C(=O)CC(C)(C)C3)cc([N+](=O)[O-])c1O (centres undefined) | i | -4 | i | i | -0.03 | i | . | . | .
Cc1cc(C(=O)N2CCCC(N3CCN(c4cccc(C(F)(F)F)c4)CC3)C2)c(C)o1 (centres undefined) | i | -16 | i | i | 0.28 | i | i | i | i
CS(=O)(=O)N1CCN(c2ccccc2NC(=O)Cc2ccccc2)CC1 | i | -11 | i | i | 0.05 | i | . | . | .
Cc1ccc(C2CC2C(=O)NNC(=S)Nc2ccc(Cl)cc2)cc1 (centres undefined) | i | -16 | 10* | i | -1.2 | i | i | i | i
COc1ccc(-c2csc(NC(=O)C3COc4ccccc4O3)n2)cc1OC (centres undefined) | -16* | -16 | i | -10* | 0.01 | i | 64%* | i | i
NS(=O)(=O)c1ccc(CCNC(=O)COC(=O)CCc2c[nH]c3ccccc23)cc1 | . | . | . | i | . | . | . | . | .
O=[N+]([O-])c1ccc(Sc2ncccn2)c([N+](=O)[O-])c1 | i | -9 | i | i | -1.1 | i | . | . | .
CCCOC1CCCN(C(=O)c2cc(COc3ccc(F)c(F)c3)on2)C1 (centres undefined) | i | -10 | i | i | 0.52 | i | . | . | .
COc1ccc(NC(=S)N(CCN2CCOCC2)Cc2cc3cc4c(cc3[nH]c2=O)OCO4)cc1 | i | -3 | i | . | 1.4 | i | . | . | .
O=C(Nc1ccc(Br)cc1Br)c1cccc2c1C(=O)N(C1CCCCC1)C2 | -18* | -8 | i | i | 0.05 | i | 50%* | i | 33%*
O=C(CSCc1ccc(Cl)cc1)Nc1ccc(S(=O)(=O)N2CCCCCC2)cc1 | i | -9 | i | i | 0.03 | i | i | i | i
COc1ccc(C)cc1S(=O)(=O)NC(C)c1cnn(-c2ccccn2)c1C (centres undefined) | i | 0 | i | i | -1.8 | i | . | . | .
N#CC(c1ccccc1O)N1N=C(c2ccccc2)CC1c1ccccc1 (centres undefined) | -10* | -10 | 12* | i | 4.1 | i | 40%* | i | 47%*
C=CCN(CC=C)CCOc1cc(C)ccc1[N+](=O)[O-] | i | -8 | i | i | 0.51 | i | i | i | i
Cc1cc(C)nc(/N=c2/ssnc2Cl)c1 | i | -9 | i | i | -0.19 | i | i | i | i
Cc1ccc(NC(=O)O/N=C2\CCCCC2c2ccc([N+](=O)[O-])cc2[N+](=O)[O-])cc1 (centres undefined) | -10* | -6 | i | i | 0.2 | i | 65%* | i | 32%*
COC(=O)c1ccc(CN2CCCC(C(=O)c3ccccc3OC)C2)cc1 (centres undefined) | i | -11 | i | i | -0.05 | i | . | . | .
COc1ccc(OC)c(Nc2nc(C3CC3)nc3c2nnn3Cc2ccccc2)c1 | i | -10 | i | i | -0.69 | i | i | i | i
C=CCN(c1ccccc1)S(=O)(=O)c1ccc(Cl)c(C(=O)OCC(=O)c2[nH]c(C)c(C(C)=O)c2C)c1 | i | -5 | i | i | -0.27 | i | . | . | .
COCc1ccc(C(=O)Nc2cccc(S(=O)(=O)N(C)c3ccccc3)c2)cc1 | . | . | . | i | . | . | . | . | .
SMILES | KCNK9 block | hERG rescue | KCNQ1 inh | KCNK3 block | Kir21 inh | KCNQ1 act | KCNK9 inh conf | Kir21 sel | KCNK9 uninduced
S=C(NCc1cccs1)Nc1cccc(Cl)c1 | i | -11 | i | i | -0.31 | i | . | . | .
Cc1ccc(NCC(=O)NNC2=NCCC2)c(C)c1 | i | -7 | i | i | 1.3 | i | . | . | .
COc1ccccc1/C=C/C=N/N1CCN(Cc2ccccc2)CC1 | i | -8 | i | i | 0.87 | i | i | i | i
Cc1nn2c(NCc3ccccn3)cc(C(C)C)nc2c1-c1ccccc1 | i | -7 | i | i | 0.63 | i | . | . | .
COc1ccc(C2CC(c3ccccc3)=NN2C(=O)COC(=O)C2(C)CC2(Cl)Cl)cc1 (centres undefined) | i | -10 | i | i | 1.5 | i | i | i | i
Fc1cccc(-c2cc3nc4c(c(NCc5ccco5)n3n2)CCCC4)c1 | -10* | -14 | i | i | 0.4 | i | 37%* | i | 32%*
CSc1ccc(C(=O)C2CCCN(C(=O)Cc3nonc3C)C2)cc1 (centres undefined) | i | -5 | i | i | -0.33 | i | . | . | .
CC(C(=O)NCCS(=O)(=O)c1ccc(Br)cc1)S(=O)(=O)c1ccc(Cl)cc1 (centres undefined) | i | -1 | i | i | -0.02 | i | . | . | .
CCOC(=O)c1c(C)oc2cc(Br)c(OC(C)C(=O)OCC)cc12 (centres undefined) | i | -19 | i | i | -0.77 | i | i | i | i
CCCc1nnc(NS(=O)(=O)c2ccc(C)cc2)o1 | . | . | . | i | . | . | . | . | .
O=C(NC1CCN(Cc2ccccc2)CC1)c1cccc(S(=O)(=O)Nc2cc(C(F)(F)F)ccc2Cl)c1 | i | -18 | i | i | -0.14 | i | . | . | .
COc1ccc(C2Nc3ccccc3C(=O)N2Cc2ccco2)cc1COc1ccc(F)cc1 (centres undefined) | -9* | -8 | i | i | -1.3 | i | 35%* | i | 36%*
COc1cc(O)c(CC=C(C)C)c(O)c1C(=O)CCc1ccc(O)cc1 | -14* | -15 | i | i | 1.6 | i | 32%* | i | 34%*
Cn1cc(CN2CCCC(CO)(Cc3ccccc3)C2)c2ccccc21 (centres undefined) | i | -10 | i | i | -1.7 | i | i | i | 28%*
Cc1c(Cl)c([N+](=O)[O-])nn1Cc1ccc(C(=O)N/N=C\c2cccc(Br)c2)o1 | -8.5* | -11 | i | i | -0.36 | i | 42%* | i | 27%*
